Measured values from ChEMBL document CHEMBL1828575, “Design, synthesis and antiproliferative activities of biarylolefins based on polyhydroxylated and carbohydrate scaffolds” (Eur J Med Chem, 2011).

How the values were obtained:
Assay type in all cases: functional
[1] = tested on: NCI-H322M; assay: Antitumor activity against human NCI-H322M cells after 48 hrs by SRB assay
In short: (§1)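 NCI60 panel in RPMI 1640 with 5% FBS and 2 mM L-glutamine. Cells were plated at 5000–40,000/well by doubling time, held 24 h, then time-zero plates were TCA-fixed. Five concentrations (10-fold or half-log dilutions of DMSO stocks) were applied for 48 h at 37 °C, 5% CO2. Cells were fixed with cold TCA (10% final adherent, 16% suspension) and stained with 0.4% SRB. Bound dye was dissolved in 10 mM Tris and read at 515 nm. GI50, TGI and LC50 were calculated per line.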

[2] = tested on: OVCAR-8; assay: Antitumor activity against human OVCAR8 cells after 48 hrs by SRB assay; conditions: OVCAR-8, 48 h; in short: as §1
[3] = tested on: SR; assay: Antitumor activity against human SR cells after 48 hrs by SRB assay
In short: (§2)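 NCI60 panel cells grown in RPMI 1640 with 5% FBS and 2 mM L-glutamine, plated at 5000–40,000 cells/well and preincubated 24 h at 37 °C, 5% CO₂. Compound was added from DMSO at five concentrations, 10-fold or 1/2 log dilutions, then incubated 48 h.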

[4] = tested on: TK-10; assay: Antitumor activity against human TK10 cells after 48 hrs by SRB assay; conditions: TK-10, 48 h; in short: as §2
[5] = tested on: DU-145; assay: Antitumor activity against human DU145 cells after 48 hrs by SRB assay; conditions: DU-145, 48 h; in short: as §1
[6] = tested on: A549; assay: Cytotoxicity against human A549 cells assessed as cellular growth at 10 uM after 48 hrs by SRB assay
In short: (§3)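 NCI60 single-dose screen of cells in RPMI 1640 with 5% FBS and 2 mM L-glutamine, preincubated 24 h at 37 °C, 5% CO₂. Cells were then exposed 48 h to compound added from DMSO stock. TCA-fixed, stained with 0.4% SRB in 1% acetic acid, dye solubilised in 10 mM Tris base and read at 515 nm. Growth is given as percent of untreated control.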

[7] = tested on: NCI-H322M; assay: Cytotoxicity against human NCI-H322M cells assessed as cellular growth at 10 uM after 48 hrs by SRB assay
In short: (§4)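 NCI-60 panel lines grown in RPMI 1640 with 5% FBS and 2 mM L-glutamine. Plated at 5000–40,000 cells/well and preincubated 24 h at 37 °C, 5% CO₂, with time-zero plates fixed in TCA. Compounds, dissolved in DMSO and diluted in medium, were applied for 48 h. Cells were TCA-fixed (10% final for adherent, 16% for suspension) and stained with 0.4% SRB in 1% acetic acid. Dye was solubilised in 10 mM Tris base and read at 515 nm; growth was expressed as a percentage of untreated control.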

[8] = tested on: MOLT-4; assay: Cytotoxicity against human MOLT4 cells assessed as cellular growth at 10 uM after 48 hrs by SRB assay; in short: as §4
[9] = tested on: HCT-15; assay: Cytotoxicity against human HCT15 cells assessed as cellular growth at 10 uM after 48 hrs by SRB assay; in short: as §3
[10] = tested on: RPMI-8226; assay: Cytotoxicity against human RPMI8226 cells assessed as cellular growth at 10 uM after 48 hrs by SRB assay; in short: as §4
[11] = tested on: OVCAR-5; assay: Cytotoxicity against human OVCAR5 cells assessed as cellular growth at 10 uM after 48 hrs by SRB assay; in short: as §4
[12] = tested on: EKVX; assay: Cytotoxicity against human EKVX cells assessed as cellular growth at 10 uM after 48 hrs by SRB assay; in short: as §3
[13] = tested on: HT-29; assay: Cytotoxicity against human HT-29 cells assessed as cellular growth at 10 uM after 48 hrs by SRB assay; in short: as §3
[14] = tested on: A549; assay: Antitumor activity against human A549 cells after 48 hrs by SRB assay; conditions: A549, 48 h; in short: as §1
[15] = tested on: SF-295; assay: Antitumor activity against human SF295 cells after 48 hrs by SRB assay; conditions: SF-295, 48 h; in short: as §1
[16] = tested on: HT-29; assay: Antiproliferative activity against human HT-29 cells after 48 hrs by SRB assay; conditions: HT-29, 48 h; in short: as §1
[17] = tested on: 786-0; assay: Cytotoxicity against human 786-0 cells assessed as cellular growth at 10 uM after 48 hrs by SRB assay; in short: as §3
[18] = tested on: NCI-H460; assay: Cytotoxicity against human NCI-H460 cells assessed as cellular growth at 10 uM after 48 hrs by SRB assay; in short: as §4
[19] = tested on: SF-539; assay: Antitumor activity against human SF539 cells after 48 hrs by SRB assay; conditions: SF-539, 48 h; in short: as §2
[20] = tested on: PC-3; assay: Antitumor activity against human PC3 cells after 48 hrs by SRB assay; conditions: PC-3, 48 h; in short: as §1
[21] = tested on: KM12; assay: Cytotoxicity against human KM12 cells assessed as cellular growth at 10 uM after 48 hrs by SRB assay; in short: as §3
[22] = tested on: PC-3; assay: Cytotoxicity against human PC3 cells assessed as cellular growth at 10 uM after 48 hrs by SRB assay; in short: as §4
[23] = tested on: UACC-257; assay: Antitumor activity against human UACC257 cells after 48 hrs by SRB assay; conditions: UACC-257, 48 h; in short: as §2
[24] = tested on: CCRF-CEM; assay: Cytotoxicity against human CCRF-CEM cells assessed as cellular growth at 10 uM after 48 hrs by SRB assay; in short: as §3
[25] = read-out: LC50 (the source's name)
[26] = read-out: pLC50 (the source's name) (converted)

COc1ccc(/C(=C2/O[C@@H]([C@H]3COC(C)(C)O3)[C@H]3OC(C)(C)O[C@@H]23)c2cc(OC)c(OC)c(OC)c2)cc1O
GI50 ([1]; read-out: GI50): 6.58 µM
CC50 [1, 25]: > 100 µM
TGI ([1]; read-out: TGI): > 100 µM
GI50 ([1]; read-out: pGI50 (converted)): 6.61 µM
CC50 [1, 26]: > 100 µM
TGI ([1]; read-out: pTGI): > 100 µM
GI50 ([2]; read-out: GI50): 5.27 µM
CC50 [2, 25]: > 100 µM
TGI ([2]; read-out: TGI): > 100 µM
GI50 ([2]; read-out: pGI50 (converted)): 5.25 µM
CC50 [2, 26]: > 100 µM
TGI ([2]; read-out: pTGI): > 100 µM
GI50 ([3]; read-out: GI50): 6.27 µM
CC50 [3, 25]: > 100 µM
TGI ([3]; read-out: TGI): > 100 µM
GI50 ([3]; read-out: pGI50 (converted)): 6.31 µM
CC50 [3, 26]: > 100 µM
TGI ([3]; read-out: pTGI): > 100 µM
GI50 ([4]; read-out: GI50): 2.94 µM
CC50 [4, 25]: > 100 µM
TGI ([4]; read-out: TGI): 81.4 µM
GI50 ([4]; read-out: pGI50 (converted)): 23.4 µM
CC50 [4, 26]: > 100 µM
TGI ([4]; read-out: pTGI (converted)): 61.7 µM
GI50 ([5]; read-out: GI50): 3.29 µM
CC50 [5, 25]: > 100 µM
TGI ([5]; read-out: TGI): 13.8 µM
GI50 ([5]; read-out: pGI50 (converted)): 3.31 µM
CC50 [5, 26]: > 100 µM
TGI ([5]; read-out: pTGI (converted)): 13.2 µM
Activity [6]: 84.24%
Activity [7]: 34.81%
Activity [8]: 59.94%
Activity [9]: 26.94%
Activity [10]: 63.56%
Activity [11]: 95.38%
Activity [12]: 90.16%
Activity [13]: 107.45%
GI50 ([14]; read-out: GI50): 2.32 µM
CC50 [14, 25]: > 100 µM
TGI ([14]; read-out: TGI): > 100 µM
GI50 ([14]; read-out: pGI50 (converted)): 23.4 µM
CC50 [14, 26]: > 100 µM
TGI ([14]; read-out: pTGI (converted)): > 100 µM
GI50 ([15]; read-out: GI50): 7 µM
CC50 [15, 25]: > 100 µM
TGI ([15]; read-out: TGI): 37.3 µM
GI50 ([15]; read-out: pGI50 (converted)): 6.92 µM
CC50 [15, 26]: > 100 µM
TGI ([15]; read-out: pTGI (converted)): 23.4 µM
LC50 (50% net cell kill) [16]: > 100 µM
GI50 ([16]; read-out: GI50): 3.99 µM
TGI ([16]; read-out: TGI): > 100 µM
GI50 ([16]; read-out: pGI50 (converted)): 3.98 µM
CC50 [16, 26]: > 100 µM
TGI ([16]; read-out: pTGI (converted)): > 100 µM
Activity [17]: 100.71%
Activity [18]: 79.36%
GI50 [19]: 2.59 µM
TGI [19]: 6.63 µM
CC50 [19, 25]: > 100 µM
GI50 ([20]; read-out: GI50): 5.11 µM
CC50 [20, 25]: > 100 µM
TGI ([20]; read-out: TGI): > 100 µM
GI50 ([20]; read-out: pGI50 (converted)): 5.13 µM
CC50 [20, 26]: > 100 µM
TGI ([20]; read-out: pTGI): > 100 µM
Activity [21]: 26.71%
Activity [22]: 30.63%
GI50 ([23]; read-out: GI50): > 1 µM
CC50 [23, 25]: > 100 µM
TGI ([23]; read-out: TGI): > 100 µM
GI50 ([23]; read-out: pGI50 (converted)): 100 µM
CC50 [23, 26]: > 100 µM
TGI ([23]; read-out: pTGI (converted)): > 100 µM
Activity [24]: 47.94%
